From ChEMBL document CHEMBL1781959, “Synthesis and in vitro antitumor activity of substituted quinazoline and quinoxaline derivatives: search for anticancer agent” (Eur J Med Chem, 2011)

Tests used:
[1] = tested on: SF-295; test: Cytotoxicity against human SF295 cells after 48 hrs by SRB assay; type: cell-based; settings: sf-295, 48 h
In short: (§1)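 NCI-60 five-dose screen in RPMI 1640 with 5% FBS and 2 mM L-glutamine; 5000–40,000 cells/well, 24 h pre-incubation. DMSO stocks diluted to 0.01, 0.1, 1, 10 and 100 μM final; 48 h at 37 °C, 5% CO2. Fixed with TCA (10% final adherent, 16% suspension), stained with 0.4% SRB, A515. GI50, TGI and LC50 taken from time-zero, control and test absorbances.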

[2] = tested on: SW-620; test: Cytotoxicity against human SW620 cells after 48 hrs by SRB assay; type: cell-based; settings: sw-620, 48 h
In short: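 NCI-60 five-dose screen. Cells grown in RPMI 1640 with 5% FBS and 2 mM L-glutamine and pre-incubated 24 h; a time-zero plate is TCA-fixed. Drug added at 0.01, 0.1, 1, 10 and 100 µM (DMSO stock) for 48 h at 37 °C, 5% CO2. Fixed with cold TCA (10% final for adherent, 16% for suspension cells), stained with 0.4% SRB, A515. GI50, TGI and LC50 taken from dose-response curves.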

[3] = tested on: NCI-H522; test: Anticancer activity against human NCI-H522 cells assessed as cell growth promotion at 10^-5 M after 48 hrs by SRB assay relative to control; type: functional
[4] = tested on: COLO 205; test: Anticancer activity against human COLO205 cells assessed as cell growth promotion at 10^-5 M after 48 hrs by SRB assay relative to control; type: functional
[5] = tested on: TK-10; test: Anticancer activity against human TK10 cells assessed as cell growth promotion at 10^-5 M after 48 hrs by SRB assay relative to control; type: functional
[6] = tested on: SNB-75; test: Anticancer activity against human SNB75 cells assessed as cell growth promotion at 10^-5 M after 48 hrs by SRB assay relative to control; type: functional
[7] = tested on: IGROV-1; test: Anticancer activity against human IGROV1 cells assessed as cell growth promotion at 10^-5 M after 48 hrs by SRB assay relative to control; type: functional
[8] = tested on: HT-29; test: Anticancer activity against human HT-29 cells assessed as cell growth promotion at 10^-5 M after 48 hrs by SRB assay relative to control; type: functional
[9] = tested on: OVCAR-4; test: Anticancer activity against human OVCAR4 cells assessed as cell growth promotion at 10^-5 M after 48 hrs by SRB assay relative to control; type: functional
[10] = tested on: HL-60(TB); test: Anticancer activity against human HL-60(TB) cells assessed as cell growth promotion at 10^-5 M after 48 hrs by SRB assay relative to control; type: functional
In short: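 NCI-60 single-dose screen: compound at 10^-5 M, 48 h at 37 °C, 5% CO2; cells grown in RPMI 1640 with 5% FBS and 2 mM L-glutamine, pre-incubated 24 h before dosing. Adherent cells fixed with cold TCA; endpoint is sulforhodamine B protein staining. Percent growth of treated cells is reported relative to untreated control.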

[11] = tested on: KM12; test: Growth inhibition of human KM12 cells after 48 hrs by SRB assay; type: functional; settings: KM12, 48 h
In short: (§2)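 NCI 60-panel five-dose assay at 0.01, 0.1, 1, 10 and 100 μM. Cells in RPMI 1640 with 5% FBS and 2 mM L-glutamine, preincubated 24 h, with time-zero plates TCA-fixed. Drug exposure 48 h at 37 °C. Read by SRB staining at 515 nm. GI50 is the concentration where [(Ti−Tz)/(C−Tz)]×100 = 50, taken from log concentration versus % growth curves.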

[12] = tested on: MDA-MB-231; test: Anticancer activity against human MDA-MB-231 cells assessed as cell growth promotion at 10^-5 M after 48 hrs by SRB assay relative to control; type: functional
[13] = tested on: BT-549; test: Anticancer activity against human BT549 cells assessed as cell growth promotion at 10^-5 M after 48 hrs by SRB assay relative to control; type: functional
[14] = Anticancer activity against human […] cells assessed as cell growth promotion at 10^-5 M after 48 hrs by SRB assay relative to control; type: functional
[15] = tested on: SF-539; test: Growth inhibition of human SF539 cells after 48 hrs by SRB assay; type: functional; settings: SF-539, 48 h
In short: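 NCI-60 panel cells grown in RPMI 1640 with 5% FBS and 2 mM L-glutamine, then seeded at 5000–40,000 cells/well by doubling time and preincubated for 24 h. Compound in DMSO was tested either at 10^-5 M alone or at 0.01–100 μM in five doses, for 48 h at 37 °C. Cells were fixed with cold TCA (10% final), stained with SRB, and read at 515 nm. GI50 was taken from % growth relative to time-zero and control wells.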

[16] = tested on: HOP-62; test: Anticancer activity against human HOP62 cells assessed as cell growth promotion at 10^-5 M after 48 hrs by SRB assay relative to control; type: functional
[17] = tested on: LOX IMVI; test: Cytotoxicity against human LOXIMVI cells after 48 hrs by SRB assay; type: cell-based; in short: as §1
[18] = tested on: U-251; test: Anticancer activity against human U251 cells assessed as cell growth promotion at 10^-5 M after 48 hrs by SRB assay relative to control; type: functional
[19] = tested on: K562; test: Growth inhibition of human K562 cells after 48 hrs by SRB assay; type: functional; settings: K562, 48 h; in short: as §2
[20] = tested on: DU-145; test: Anticancer activity against human DU145 cells assessed as cell growth promotion at 10^-5 M after 48 hrs by SRB assay relative to control; type: functional
[21] = tested on: SF-295; test: Growth inhibition of human SF295 cells after 48 hrs by SRB assay; type: functional; settings: SF-295, 48 h; in short: as §2
[22] = tested on: MCF7; test: Cytotoxicity against human MCF7 cells after 48 hrs by SRB assay; type: cell-based; settings: mcf7, 48 h; in short: as §1
[23] = tested on: NCI-H226; test: Anticancer activity against human NCI-H226 cells assessed as cell growth promotion at 10^-5 M after 48 hrs by SRB assay relative to control; type: functional
[24] = tested on: NCI-H322M; test: Growth inhibition of human NCI-H322M cells after 48 hrs by SRB assay; type: functional; in short: as §2
[25] = tested on: CAKI-1; test: Anticancer activity against human Caki1 cells assessed as cell growth promotion at 10^-5 M after 48 hrs by SRB assay relative to control; type: functional
[26] = tested on: OVCAR-3; test: Anticancer activity against human OVCAR3 cells assessed as cell growth promotion at 10^-5 M after 48 hrs by SRB assay relative to control; type: functional
[27] = tested on: Malme-3M; test: Growth inhibition of human MALME-3M cells after 48 hrs by SRB assay; type: functional; in short: as §2
[28] = tested on: MDA-MB-435; test: Cytotoxicity against human MDA-MB-435 cells after 48 hrs by SRB assay; type: cell-based; settings: mda-mb-435, 48 h; in short: as §1
[29] = tested on: SR; test: Anticancer activity against human SR cells assessed as cell growth promotion at 10^-5 M after 48 hrs by SRB assay relative to control; type: functional
[30] = tested on: SK-MEL-2; test: Anticancer activity against human SK-MEL-2 cells assessed as cell growth promotion at 10^-5 M after 48 hrs by SRB assay relative to control; type: functional

Row | SMILES | Activity [3] [%] | Activity [4] [%] | Activity [5] [%] | Activity [6] [%] | Activity [7] [%] | Activity [8] [%] | Activity [9] [%] | Activity [10] [%] | Activity [12] [%] | Activity [13] [%] | Activity [14] [%] | Activity [16] [%] | Activity [18] [%] | Activity [20] [%] | Activity [23] [%] | Activity [25] [%] | Activity [26] [%] | Activity [29] [%] | Activity [30] [%] | further results
1 | O=c1c2ccccc2nc(-c2ccco2)n1/N=C/c1ccccc1Cl | 10.38 | 32.76 | 73.98 | 32.38 | 71.23 | 52.78 | 4.38 | 89.12 | 52.12 | 13.63 | 92.65 | -34.84 | 37.22 | 56.23 | 53.52 | 62.86 | 27.98 | 94.12 | 67.89 | LC50 [1]: > 100 µM; LC50 [2]: > 100 µM; GI50 [11]: 3.65 µM; TGI [11]: 25.4 µM; GI50 [15]: 3.28 µM; TGI [15]: 21.2 µM; LC50 [17]: > 100 µM; GI50 [19]: > 100 µM; TGI [19]: > 100 µM; GI50 [21]: 3.26 µM; TGI [21]: > 100 µM; LC50 [22]: > 100 µM; GI50 [24]: 4.11 µM; TGI [24]: 76.9 µM; GI50 [27]: 7.23 µM; TGI [27]: > 100 µM; LC50 [28]: > 100 µM
2 | O=C(Nc1ccccc1C(=O)Nc1ccc(/C=C/c2ccc(O)cc2)cc1)c1ccccc1 | 69.87 | 101 | 100 | 99.47 | 85.6 | 97.64 | 82.05 | 50.34 | 76.35 | 65.95 | 53.22 | 95.55 | 103 | 100 | 79.29 | 70.25 | 89.47 | 94.97 | 99.47 | 
3 | O=C(Nc1ccccc1C(=O)Nc1ccc(/C=C/c2ccc(Cl)cc2)cc1)c1ccccc1 | 70.95 | 124 | 123 | 84.55 | 89.85 | 89.94 | 85.63 | 94.11 | 81.11 | 76.41 | 56.24 | 105 | 60.68 | 107 | 85.77 | 90.6 | 86.93 | 81.19 | 90.64 | 
